b-catenin transl = modulators of beta-catenin nuclear translocation, primary screen, imaging, HeLa cells, immunofluorescence, high-content; nuclear translocation activity, % at 5 µM; AID 1665, 2009; 190,000 compounds, 0.3% hits;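 active = nuclear translocation activity above 50% at 5 µM, with a well cell count of 50 or more; inconclusive = wells under 50 cells across six images, flagged as toxic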;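 note: per-cell ratio of nuclear to cytoplasmic median beta-catenin stain intensity; plate controls were DMSO negative control for no effect and GSK-3 inhibitor IX positive control for full effect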
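Test system: HeLa cells, endogenous beta-catenin; Compound: single 5 µM dose plus 0.02–20 µM confirmation series; Times: compound exposure 24 h at 37°C; Signal: fluorescence imaging of beta-catenin antibody stain plus DAPI; Read-out: % activation, nuclear-to-cytoplasmic median beta-catenin signal ratio per cell.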
ROMK primary = ROMK potassium channel modulators, primary screen, cell-based, thallium flux, MLSMR library. ATP-sensitive inward rectifier potassium channel 1 (Homo sapiens), P48048. Tet-inducible ROMK, thallium flux fluorescence; actives lie on both sides. B-score at 10 µM. 130,000 compounds, 2% hits. AID 1918, 2009;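 active = signal ratio slope over the read window, or its plate-corrected B-score, at least 3 SD from the plate mean, either direction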;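 note: B-score of the F/F0 ratio slope over 7 to 12 s after thallium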
Target sequence (P48048 whole entry, looked up): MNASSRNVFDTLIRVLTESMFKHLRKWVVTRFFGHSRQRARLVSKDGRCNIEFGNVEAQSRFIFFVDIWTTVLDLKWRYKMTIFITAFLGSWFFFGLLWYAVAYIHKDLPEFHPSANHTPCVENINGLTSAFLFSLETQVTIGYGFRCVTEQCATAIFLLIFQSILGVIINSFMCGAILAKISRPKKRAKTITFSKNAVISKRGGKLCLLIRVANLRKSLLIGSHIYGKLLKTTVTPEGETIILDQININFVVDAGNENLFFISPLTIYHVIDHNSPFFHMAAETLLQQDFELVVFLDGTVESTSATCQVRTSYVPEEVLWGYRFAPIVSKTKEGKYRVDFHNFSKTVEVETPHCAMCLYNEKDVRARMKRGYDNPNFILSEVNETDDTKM
MT stabilize HCS = microtubule stabilizers in HeLa cells, primary screen, imaging, high-content imaging. HeLa tubulin immunostaining HCS, 24 h; share of cells brighter than vehicle mean+2SD. % tubulin-high responders, % at 10 µM. 200,000 compounds, 0.83% hits. AID 2205, 2009;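 active = plate Z-score above 3 for both tubulin-high and condensed-nucleus cell shares, with cell loss under 80%, at 10 µM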;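 note: anti alpha tubulin signal scored within the nucleus-defined area of each cell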
ROMK retest = ROMK channel modulator hit retest, confirmation, cell-based, thallium flux, duplicate, resupplied hits; normalized thallium flux (F/F0 slope) at 10 µM; fluorescence ratio; active compounds read low; shares compounds with ROMK primary; 3,000 compounds, 54% hits;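 active = Flux at 10 µM at least 3 SD below or above vehicle control mean in one or both replicates; inconclusive = no clear call, values can overlap the other calls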
Numbers without * were called inactive; i = inactive; ? = inconclusive; . = not tested or not shown. Most compounds without a hit are left out; they make up all but 1.9% or so of the library.

SMILES | b-catenin transl | ROMK primary | MT stabilize HCS | ROMK retest
CCOC(=O)COC(=O)c1ccc(Oc2cc(C)nc(SC)n2)cc1 | -1.0 | -0.845 | 3.2 | .
CC(Cc1ccccc1)C(=O)Nc1ccccc1 (configuration not stated) | 1.4 | -0.549 | 2.1 | .
O=C(NC(Nc1ncc(S(=O)(=O)c2ccc([N+](=O)[O-])cc2)s1)(C(F)(F)F)C(F)(F)F)c1ccc(Cl)cc1 | 7.6 | -3.01* | 2.7 | 0.079
Cc1c(/C=N/NC(=O)C(NC(=O)c2ccc3c(c2)OCO3)C(C)C)c2ccccc2n1C (configuration not stated) | -1.2 | 1.58* | 4.7 | 0.0742
O=[N+]([O-])c1cc(S(=O)(=O)N2CCCC2)ccc1SCCO | -1.0 | -0.616 | 3.1 | .
O=C(O)CCN(CCC(=O)O)c1nnc(SCc2ccccc2)s1 | -5.8 | -0.0309 | 2.3 | .
O=C1NC2(CCN(Cc3ccccc3)CC2)Oc2ccccc21 | -1.1 | 0.0121 | 3.9 | .
CC(C)(C)c1ccc(S(=O)(=O)Nc2cccc(C3OCCCO3)c2)cc1 | 0.7 | -1.62 | 3.5 | .
Cc1ccc(NC(=S)NCC2CCCO2)cc1C (configuration not stated) | -1.2 | -0.4 | 5.0 | .
CC(C)c1ccc2c(c1)CCC1C(C)(CN)CCCC21C (configuration not stated) | -1.8 | . | . | 0.0401*
COc1ccc(OC)c2[nH]c(=O)c(CCNC(=O)c3cccs3)cc12 | 0.8 | 1.11 | 2.3 | .
CCc1ccc(S(=O)(=O)/N=C2\C=CC(=O)c3ccccc32)cc1 | 1.3 | . | 1.4 | .
O=C(O)/C=C/C(=O)NCc1csc2ccccc12 | -1.5 | 0.868 | . | .
O=C(Nc1ccc(Cl)cc1)N1CCCN(c2ccc(C(F)(F)F)cc2[N+](=O)[O-])CC1 | -2.1 | . | . | .
O=C(CN1CCOCC1)Nc1ncc(Cc2ccccc2Cl)s1 | 2.2 | . | 1.3 | .
O=C(Cc1cccs1)NNC(=S)NCc1ccco1 | -0.7 | -9.36* | 1.7 | 0.0778
O=C(Cn1nc(CNc2ccc(Cl)cc2)[n+]2c1CCCCC2)c1ccccc1 | 1.3 | . | 7.4 | .
COc1ccccc1NC(=O)c1sc2nc(Cc3ccccc3)cc(C(F)(F)F)c2c1N | -0.5 | -5.48* | i | 0.0476*
COc1ccc(C(C)=O)cc1COC(=O)c1cnc(Cl)c(Cl)c1 | 2.3 | -2.08 | 2.1 | .
Cc1cc(C)nc(/N=C2\NC(=O)CC(C(=O)O)N2c2ccc(Cl)cc2)n1 (configuration not stated) | 0.5 | . | 4.0 | 0.0819
CCn1cc(C(=O)N2CCc3ccccc32)c(=O)c2cc(S(=O)(=O)N3CCOCC3)ccc21 | -4.1 | . | 3.0 | .
Cn1cc(/C=C2/SC(=O)N(c3ccccc3)C2=O)c2ccccc21 | 2.0 | . | 3.3 | .
Cc1ccc(N=C2NC(=O)/C(=C/c3cn(C)c4ccccc34)S2)cc1C | 19.5 | -3.37* | 11.9 | ?
N#C[C@H]1[C@H](c2ccccc2)[C@](C#N)(C(=O)c2ccccc2)[C@@H]2C=Cc3ccccc3N21 | 77.7* | -2.84* | 25.4* | 0.0742
CC(=O)c1ccc(N2CCN(C(=O)c3cc4c(-c5ccccc5F)nn(C)c4s3)CC2)cc1 | . | . | 8.2 | 0.0617*
SMILES | b-catenin transl | ROMK primary | MT stabilize HCS | ROMK retest
CC(C)(C)c1ccc(C(=O)CCCSC2=C(C#N)C(c3ccco3)C3=C(CCCC3=O)N2)cc1 (configuration not stated) | 6.5 | 0.214 | 7.9 | .
O=C(COC(=O)c1c2c(nc3ccccc13)CCCC2)Nc1ccc2c(c1)OCO2 | 0.3 | . | 3.1 | 0.0751
COc1ccc(CN2CCC(N(CCc3ccccc3)Cc3ccccc3)CC2)c(OC)c1 | 3.7 | -3.32* | 2.3 | 0.0508*
S=C(Nc1ccc(Cl)c(Cl)c1)NC1CCN(Cc2ccccc2)CC1 | -1.1 | . | 1.9 | .
Cn1nc(C(=O)OCC(=O)NC2CCS(=O)(=O)C2)c2ccccc2c1=O (configuration not stated) | -0.8 | 0.215 | 2.8 | .
O=C(c1cccc([N+](=O)[O-])c1)c1ccc2c(c1)C(=O)N(c1c[nH]c(=O)[nH]c1=O)C2=O | -2.5 | 0.197 | 2.5 | .
c1ccc(C2=NN(c3ccccc3)CC2)cc1 | -0.7 | . | . | .
COc1ccc(S(=O)(=O)NCC(c2cccnc2)N2CCN(c3ccc(F)cc3)CC2)cc1C (configuration not stated) | -0.4 | -3.85* | 4.7 | 0.0743
CC1(C)Oc2ccccc2OC1(O)c1ccc2ccccc2n1 (configuration not stated) | 2.7 | . | 1.7 | 0.0642*
CSc1nc2ccc(NS(=O)(=O)c3cccc(Cl)c3Cl)cc2s1 | 6.6 | . | 3.3 | .
O=C(COc1ccc(Cl)cc1Cl)NCc1ccco1 | -6.7 | -0.545 | 5.1 | .
COc1ccc(CNC(=O)C(C)Sc2ccc(C)cc2)cc1 (configuration not stated) | 0.0 | -0.575 | 7.1 | .
CCOC(=O)C1=C(C)NC(C)=C(C(=O)OCC)C1c1ccco1 | 0.5 | -2.39 | . | .
O=C(CS(=O)(=O)c1cn(Cc2ccc(Cl)cc2)c2ccccc12)N1CCCC1 | . | . | 2.7 | .
COc1ccc(C(=O)NN)cc1 | -0.3 | . | . | .
Cc1ccc(N=C2NC(=O)/C(=C/c3cccn3C)S2)c(C)c1 | 0.6 | . | . | .
O=C(Cc1cccs1)NCc1ccco1 | -1.6 | . | 2.2 | .
CCCn1c(=N)n(CCOc2ccc(OC)cc2)c2ccccc21 | -0.8 | . | 1.4 | .
O=C1NN(c2ccccc2)C(=O)/C1=C\c1ccc(-c2cc([N+](=O)[O-])ccc2O)o1 | -1.5 | . | 1.8 | 0.0538*
CC(=O)Nc1ccc(OCCOc2ccc(/C=C3/C(=N)N4C=CSC4=NC3=O)cc2)cc1 | 26.9 | 4.12* | 3.9 | ?
CCCC(c1nnnn1C(C)(C)C)N1CCN(c2ccccc2)CC1 (configuration not stated) | 0.4 | -13* | 1.0 | 0.0827
Cc1ccc(S(=O)(=O)N2CCC(C(=O)N[C@@H](C)C(=O)NC3CCCCC3)CC2)cc1 | -6.0 | . | 2.6 | .
CCNS(=O)(=O)c1ccc2nc(NC(=O)/C=C/c3cc(OC)c(OC)c(OC)c3)sc2c1 | 0.0 | 0.0188 | 5.5 | .
COc1ccc2cc(C(c3nnnn3Cc3ccccc3)N3CCCCCC3)c(=O)[nH]c2c1 (configuration not stated) | -0.2 | . | 6.3 | .
CN1Cc2cccc3c2C(Cc2ccccc2S3)C1 (configuration not stated) | -1.2 | . | 3.2 | .
SMILES | b-catenin transl | ROMK primary | MT stabilize HCS | ROMK retest
O=C(COC(=O)c1nc(Cl)ccc1Cl)Nc1ccc2c(c1)OCO2 | 0.3 | -1.7* | 3.9 | 0.0796
O=C(C1CC=CCC1)N1CCC(CO)(Cc2ccc(Cl)cc2)CC1 (configuration not stated) | -0.5 | 0.428 | 4.4 | .
CCOc1ccc(/C=C2\SC(=S)N(C(C(=O)O)c3ccccc3)C2=O)cc1OC (configuration not stated) | -0.8 | . | . | .
Cc1ccccc1[C@@H]1C(C#N)=C(N)S[C@H]1C(=O)c1ccccc1 | . | -1.16 | 1.9 | .
COC(C[C@H]1O[C@H]1[C@@H](O)[C@@H](C)OCc1ccccc1)OC | -0.2 | . | . | .
COCC(=O)N(Cc1cc2cc(OC)ccc2[nH]c1=O)c1ccc(C)cc1 | -6.2 | . | 2.4 | .
CCn1cc(C(=O)N2CCc3ccccc32)c(=O)c2cc(S(=O)(=O)N(C)C3CCCCC3)ccc21 | -6.2 | -2.76* | 3.7 | 0.0769
Cc1ccc(CNC(=O)CO/N=C/c2ccc(C(C)(C)C)cc2)cc1 | 1.5 | 0.562 | 1.2 | .
